In ChEMBL document CHEMBL5058577, “EUbOPEN Chemogenomics Library 2 (Multiplex)” (2022):

Tested on: U2OS
Assay: Multiplex assay against U2OS
Format: toxicity, cell-based
Conditions: human
In short: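 On a CQ1 microscope at 37°C and 5% CO2, live cells were imaged after compound addition. They had been stained at seeding with Hoechst33342, BioTracker Green Microtubule Cytoskeleton Dye, MitoTracker Red and Annexin V Alexa Fluor 680. CellPathfinder machine-learning gating assigned cells to Hoechst high-intensity objects or normal cells, normal cells to healthy, pyknosed or fragmented nuclei, and pyknosed cells to mitotic or apoptotic. Tubulin, mitochondrial-mass and membrane-permeability phenotypes are per cents of healthy-nucleus cells.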

[1] = 12 h, 1 µM, compound concentration 1 uM, replicate 1
[2] = 12 h, 1 µM, compound concentration 1 uM, replicate 2
[3] = 12 h, 10 µM, compound concentration 10 uM, replicate 1
[4] = 12 h, 10 µM, compound concentration 10 uM, replicate 2
[5] = 24 h, 1 µM, compound concentration 1 uM, replicate 1
[6] = 24 h, 1 µM, compound concentration 1 uM, replicate 2
[7] = 24 h, 10 µM, compound concentration 10 uM, replicate 1
[8] = 24 h, 10 µM, compound concentration 10 uM, replicate 2
[9] = 48 h, 1 µM, compound concentration 1 uM, replicate 1
[10] = 48 h, 1 µM, compound concentration 1 uM, replicate 2
[11] = 48 h, 10 µM, compound concentration 10 uM, replicate 1
[12] = 48 h, 10 µM, compound concentration 10 uM, replicate 2

Q: How did the “Population Apoptotic (%)” value [1] turn out when `Cc1nc2ccc(Oc3ccc(F)cc3)cc2c(=O)n1C[C@H]1CCCN(C(C)C)C1.Cl` was run?
A: 83%

Q: What about the “Population Fragmented Nuclei (%)” value [1] of the same compound?
A: 25%

Q: And the “Population Healthy Nuclei (%)” value [1]?
A: 64%

Q: And the “Population Hoechst High Intensity Objects (%)” value [1]?
A: 3%

Q: And the “Population Membrane Permeable-Phenotype (%)” value [1]?
A: 9%

Q: And the “Population Mitochondria Different-Phenotype (%)” value [1]?
A: 3%

Q: And the “Population Mitotic Cells (%)” value [1]?
A: 16%

Q: And the “Population Normal (%)” value [1]?
A: 96%

Q: What about the “Population Pyknosed Nuclei (%)” value [1] of the same compound?
A: 10%

Q: And the “Population Tubulin-Different-Phenotype (%)” value [1]?
A: 7%

Q: What about the “Total Cell Count” value [1] of the same compound?
A: 244

Q: And the “Population Apoptotic (%)” value [2]?
A: 60%

Q: And the “Population Fragmented Nuclei (%)” value [2]?
A: 14%

Q: What about the “Population Healthy Nuclei (%)” value [2] of the same compound?
A: 81%

Q: What about the “Population Hoechst High Intensity Objects (%)” value [2] of the same compound?
A: 1%

Q: And the “Population Membrane Permeable-Phenotype (%)” value [2]?
A: 17%

Q: And the “Population Mitochondria Different-Phenotype (%)” value [2]?
A: 7%

Q: And the “Population Mitotic Cells (%)” value [2]?
A: 40%

Q: What about the “Population Normal (%)” value [2] of the same compound?
A: 98%

Q: What about the “Population Pyknosed Nuclei (%)” value [2] of the same compound?
A: 4%

Q: What about the “Population Tubulin-Different-Phenotype (%)” value [2] of the same compound?
A: 9%

Q: What about the “Total Cell Count” value [2] of the same compound?
A: 125

Q: What about the “Population Apoptotic (%)” value [3] of the same compound?
A: 65%

Q: What about the “Population Fragmented Nuclei (%)” value [3] of the same compound?
A: 25%

Q: What about the “Population Healthy Nuclei (%)” value [3] of the same compound?
A: 59%

Q: And the “Population Hoechst High Intensity Objects (%)” value [3]?
A: 3%

Q: And the “Population Membrane Permeable-Phenotype (%)” value [3]?
A: 58%

Q: And the “Population Mitochondria Different-Phenotype (%)” value [3]?
A: 61%

Q: What about the “Population Mitotic Cells (%)” value [3] of the same compound?
A: 35%

Q: And the “Population Normal (%)” value [3]?
A: 96%

Q: What about the “Population Pyknosed Nuclei (%)” value [3] of the same compound?
A: 15%

Q: What about the “Population Tubulin-Different-Phenotype (%)” value [3] of the same compound?
A: 63%

Q: And the “Total Cell Count” value [3]?
A: 268

Q: What about the “Population Apoptotic (%)” value [4] of the same compound?
A: 78%

Q: And the “Population Fragmented Nuclei (%)” value [4]?
A: 24%

Q: And the “Population Healthy Nuclei (%)” value [4]?
A: 58%

Q: What about the “Population Hoechst High Intensity Objects (%)” value [4] of the same compound?
A: 4%

Q: And the “Population Membrane Permeable-Phenotype (%)” value [4]?
A: 25%

Q: What about the “Population Mitochondria Different-Phenotype (%)” value [4] of the same compound?
A: 75%

Q: What about the “Population Mitotic Cells (%)” value [4] of the same compound?
A: 21%

Q: What about the “Population Normal (%)” value [4] of the same compound?
A: 95%

Q: And the “Population Pyknosed Nuclei (%)” value [4]?
A: 17%

Q: What about the “Population Tubulin-Different-Phenotype (%)” value [4] of the same compound?
A: 47%

Q: And the “Total Cell Count” value [4]?
A: 86

Q: What about the “Population Apoptotic (%)” value [5] of the same compound?
A: 78%

Q: And the “Population Fragmented Nuclei (%)” value [5]?
A: 23%

Q: And the “Population Healthy Nuclei (%)” value [5]?
A: 65%

Q: What about the “Population Hoechst High Intensity Objects (%)” value [5] of the same compound?
A: 4%

Q: What about the “Population Membrane Permeable-Phenotype (%)” value [5] of the same compound?
A: 7%

Q: And the “Population Mitochondria Different-Phenotype (%)” value [5]?
A: 5%

Q: And the “Population Mitotic Cells (%)” value [5]?
A: 21%

Q: What about the “Population Normal (%)” value [5] of the same compound?
A: 95%

Q: And the “Population Pyknosed Nuclei (%)” value [5]?
A: 10%

Q: What about the “Population Tubulin-Different-Phenotype (%)” value [5] of the same compound?
A: 4%

Q: And the “Total Cell Count” value [5]?
A: 276

Q: And the “Population Apoptotic (%)” value [6]?
A: 80%

Q: What about the “Population Fragmented Nuclei (%)” value [6] of the same compound?
A: 21%

Q: What about the “Population Healthy Nuclei (%)” value [6] of the same compound?
A: 71%

Q: And the “Population Hoechst High Intensity Objects (%)” value [6]?
A: 2%

Q: What about the “Population Membrane Permeable-Phenotype (%)” value [6] of the same compound?
A: 11%

Q: And the “Population Mitochondria Different-Phenotype (%)” value [6]?
A: 9%

Q: And the “Population Mitotic Cells (%)” value [6]?
A: 20%

Q: And the “Population Normal (%)” value [6]?
A: 97%

Q: What about the “Population Pyknosed Nuclei (%)” value [6] of the same compound?
A: 6%

Q: And the “Population Tubulin-Different-Phenotype (%)” value [6]?
A: 8%

Q: And the “Total Cell Count” value [6]?
A: 146

Q: And the “Population Apoptotic (%)” value [7]?
A: 77%

Q: What about the “Population Fragmented Nuclei (%)” value [7] of the same compound?
A: 25%

Q: And the “Population Healthy Nuclei (%)” value [7]?
A: 57%

Q: What about the “Population Hoechst High Intensity Objects (%)” value [7] of the same compound?
A: 4%

Q: What about the “Population Membrane Permeable-Phenotype (%)” value [7] of the same compound?
A: 37%

Q: What about the “Population Mitochondria Different-Phenotype (%)” value [7] of the same compound?
A: 63%

Q: And the “Population Mitotic Cells (%)” value [7]?
A: 22%

Q: And the “Population Normal (%)” value [7]?
A: 95%

Q: And the “Population Pyknosed Nuclei (%)” value [7]?
A: 16%

Q: What about the “Population Tubulin-Different-Phenotype (%)” value [7] of the same compound?
A: 47%

Q: What about the “Total Cell Count” value [7] of the same compound?
A: 297

Q: And the “Population Apoptotic (%)” value [8]?
A: 76%

Q: And the “Population Fragmented Nuclei (%)” value [8]?
A: 22%

Q: What about the “Population Healthy Nuclei (%)” value [8] of the same compound?
A: 52%

Q: And the “Population Hoechst High Intensity Objects (%)” value [8]?
A: 6%

Q: And the “Population Membrane Permeable-Phenotype (%)” value [8]?
A: 22%

Q: And the “Population Mitochondria Different-Phenotype (%)” value [8]?
A: 62%

Q: What about the “Population Mitotic Cells (%)” value [8] of the same compound?
A: 23%

Q: And the “Population Normal (%)” value [8]?
A: 93%

Q: And the “Population Pyknosed Nuclei (%)” value [8]?
A: 24%

Q: And the “Population Tubulin-Different-Phenotype (%)” value [8]?
A: 40%

Q: And the “Total Cell Count” value [8]?
A: 91

Q: And the “Population Apoptotic (%)” value [9]?
A: 84%

Q: What about the “Population Fragmented Nuclei (%)” value [9] of the same compound?
A: 19%

Q: And the “Population Healthy Nuclei (%)” value [9]?
A: 69%

Q: What about the “Population Hoechst High Intensity Objects (%)” value [9] of the same compound?
A: 1%

Q: What about the “Population Membrane Permeable-Phenotype (%)” value [9] of the same compound?
A: 7%

Q: What about the “Population Mitochondria Different-Phenotype (%)” value [9] of the same compound?
A: 5%

Q: What about the “Population Mitotic Cells (%)” value [9] of the same compound?
A: 15%

Q: What about the “Population Normal (%)” value [9] of the same compound?
A: 98%

Q: And the “Population Pyknosed Nuclei (%)” value [9]?
A: 10%

Q: And the “Population Tubulin-Different-Phenotype (%)” value [9]?
A: 4%

Q: And the “Total Cell Count” value [9]?
A: 371

Q: And the “Population Apoptotic (%)” value [10]?
A: 93%

Q: And the “Population Healthy Nuclei (%)” value [10]?
A: 72%

Q: What about the “Population Hoechst High Intensity Objects (%)” value [10] of the same compound?
A: 0%

Q: And the “Population Mitotic Cells (%)” value [10]?
A: 6%

Q: What about the “Population Normal (%)” value [10] of the same compound?
A: 99%

Q: What about the “Population Pyknosed Nuclei (%)” value [10] of the same compound?
A: 7%

Q: What about the “Population Tubulin-Different-Phenotype (%)” value [10] of the same compound?
A: 6%

Q: And the “Total Cell Count” value [10]?
A: 213

Q: What about the “Population Apoptotic (%)” value [11] of the same compound?
A: 77%

Q: What about the “Population Fragmented Nuclei (%)” value [11] of the same compound?
A: 29%

Q: What about the “Population Healthy Nuclei (%)” value [11] of the same compound?
A: 54%

Q: And the “Population Hoechst High Intensity Objects (%)” value [11]?
A: 5%

Q: And the “Population Membrane Permeable-Phenotype (%)” value [11]?
A: 29%

Q: And the “Population Mitochondria Different-Phenotype (%)” value [11]?
A: 36%

Q: And the “Population Mitotic Cells (%)” value [11]?
A: 22%

Q: What about the “Population Normal (%)” value [11] of the same compound?
A: 94%

Q: And the “Population Pyknosed Nuclei (%)” value [11]?
A: 16%

Q: And the “Population Tubulin-Different-Phenotype (%)” value [11]?
A: 23%

Q: And the “Total Cell Count” value [11]?
A: 380

Q: What about the “Population Apoptotic (%)” value [12] of the same compound?
A: 88%

Q: And the “Population Healthy Nuclei (%)” value [12]?
A: 51%

Q: What about the “Population Hoechst High Intensity Objects (%)” value [12] of the same compound?
A: 8%

Q: What about the “Population Membrane Permeable-Phenotype (%)” value [12] of the same compound?
A: 27%

Q: What about the “Population Mitochondria Different-Phenotype (%)” value [12] of the same compound?
A: 41%

Q: What about the “Population Mitotic Cells (%)” value [12] of the same compound?
A: 11%

Q: And the “Population Normal (%)” value [12]?
A: 91%

Q: And the “Population Pyknosed Nuclei (%)” value [12]?
A: 19%

Q: What about the “Population Tubulin-Different-Phenotype (%)” value [12] of the same compound?
A: 35%

Q: And the “Total Cell Count” value [12]?
A: 103
